Source: PubChem BioAssay
FLuc inh counter = firefly luciferase enzyme inhibitors, primary screen, artefact control for luciferase-based inhibitor screens, biochemical, luminescence, ATPLite; 1.5% of 200,000 active; 10 min; AID 1006, 2008; Luciferin 4-monooxygenase (Photinus pyralis), P08659; inhibition, % at 10 µM;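 active means inhibition above about 50% when tested at 10 µM, limit read from the data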
Target sequence (P08659 whole entry, looked up): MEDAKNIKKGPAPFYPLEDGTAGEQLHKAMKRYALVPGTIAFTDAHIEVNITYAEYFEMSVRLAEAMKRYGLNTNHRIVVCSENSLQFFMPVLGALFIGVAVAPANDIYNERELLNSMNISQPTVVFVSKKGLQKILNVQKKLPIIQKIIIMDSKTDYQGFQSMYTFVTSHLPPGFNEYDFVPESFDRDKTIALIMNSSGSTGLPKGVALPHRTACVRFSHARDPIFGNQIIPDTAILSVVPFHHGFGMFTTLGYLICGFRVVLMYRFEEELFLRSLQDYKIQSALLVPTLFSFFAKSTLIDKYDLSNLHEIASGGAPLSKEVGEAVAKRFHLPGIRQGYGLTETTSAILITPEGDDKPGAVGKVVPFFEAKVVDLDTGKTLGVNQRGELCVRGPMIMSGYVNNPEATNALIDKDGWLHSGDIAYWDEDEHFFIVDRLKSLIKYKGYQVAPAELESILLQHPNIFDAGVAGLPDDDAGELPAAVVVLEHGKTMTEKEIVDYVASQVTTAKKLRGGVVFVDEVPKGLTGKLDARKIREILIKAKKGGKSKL
iPSC survival up = enhancers of single-cell hiPSC survival, primary screen, ATPlite luminescence; 100% = ROCK inhibitor wells, 0% = DMSO; AID 602274, 2012; survival enhancement, % at 20 µM; 0.044% of 360,000 active; in the data active means survival enhancement above about 18%;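 further: cells exposed to compounds for 16 hours before the ATP read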
beta cell repl = inducers of MIN6 beta-cell proliferation, primary screen, ATP luminescence, uHTS; 0.29% of 330,000 active; MIN6 cells proliferation, ATPlite luminescence, 48 h; cells starved in 0.2% serum; 100% = growth in 10% serum; proliferation, % at 10 µM;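 active means compounds whose signal lies at least 3.5 SD above the mean of all wells on their plate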;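 further: 0% = DMSO-treated cells in low-serum medium and 100% = 10% serum control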
TRAIL sens C8 = viability loss with TRAIL in NB7+C8 cells, primary screen, TRAIL sensitizer project, cell-based, ATPlite luminescence. AID 624354, 2012. 1% of 360,000 active. inhibition (viability loss, TRAIL sensitization), % at 10 µM;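 active means compounds causing at least 50% loss of cell viability in the single-dose screen, relative to plate controls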
FLuc stim CS = FLuc activators, initial screening, artefact control for FLuc-dependent activation tests, biochemical, ATPlite luminescence; activation factor at 10 µM; 200,000 tested, under 10 active; ATPlite luciferase biochemical, 10 min; 0 = ATP-free wells, 1 = DMSO control;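 active means luciferase activation factor, scaled between plate controls, of at least 2 with compound at 10 µM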
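assay system = Luciferase/luciferin detection reagent, cell-free biochemical luciferase assay | also added = ATP substrate | times = 10 min post-reagent at room temperature | measured by = luminescence from luciferase reaction | measure = luciferase activation, seen as luminescence increase over controls | benchmarks = low control with PBS replacing ATP, high control enzyme plus ATP without compound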
PPC-1+TRAIL kill = compounds killing PPC-1 cancer cells with TRAIL present, primary screen, TRAIL potentiator project, ATPLite luminescence, uHTS; PPC-1 cells + TRAIL, ATPLite viability luminescence; cell killing (% activity), % at 4 µM or 5 µM; 0.41% of 220,000 active; AID 1443, 2008;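 active means cell killing above 50% in the first pass at 4 µM, then a duplicate retest at 5 µM averaging 50% or more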;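 further: plate controls were cells with TRAIL plus DMSO for no effect and medium-only wells lacking cells for full effect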
The depositor's hits bear a star; x = no result given. Shown are actives, neighbours in structure and some others; about 1.8% of the full set was active somewhere.

SMILES	FLuc inh counter	iPSC survival up	beta cell repl	TRAIL sens C8	FLuc stim CS	PPC-1+TRAIL kill
O=C(O)COc1ccccc1/C=N/NC(=O)c1ccc(F)cc1	53*	0	0	9	0.5	15
CCOC(=O)c1ccc(N/C=C/C(=O)c2ccco2)cc1	62*	-3	-2	51*	0.4	26
NC(C(=O)O)C1ON=C(Cl)C1O (centres undefined)	x	0	x	78*	x	x
Cc1ccc(CC(=O)O/N=C(\N)c2ccccn2)cc1	x	0	-3	1	x	x
CCc1ccc(C(=O)Cn2ccsc2=N)cc1	x	0	-6	59*	x	x
O=C(Nc1ccc(N2CCOCC2)cc1)c1ccc([N+](=O)[O-])o1	x	-1	-2	36	x	x
O=C(Nc1nc(-c2cccs2)cs1)c1ccco1	53*	-1	-1	-3	0.5	26
O=[N+]([O-])c1ccc(NCCCNS(=O)(=O)c2ccc(Cl)cc2)c(Cl)c1	-10	3	-5	3	1.1	2
CCn1c(=O)c([N+](=O)[O-])c(Cl)c2ccccc21	-8	0	-7	52*	1.1	12
CCc1ccc2oc(C(=O)Nc3cccnc3)c(C)c2c1	x	0	-3	42	x	x
O=C(CN1C(=O)c2ccccc2C1=O)Oc1ccc(Cl)cc1	x	-1	1	-5	x	x
CC(C)CN(CC(C)C)S(=O)(=O)c1cc([N+](=O)[O-])ccc1N1CCCCCC1	-6	-1	0	27	1.1	-7
O=C(N/N=C/c1cccnc1)c1ccccc1	x	0	-2	17	x	x
Cc1ccc(/C=N/OC(=O)c2nn(C)cc2Cl)cc1	76*	-3	-1	-3	0.2	x
COc1cccc(CNC(=O)Cn2ccc3cc(S(=O)(=O)N4CCCCCC4)ccc32)c1OC	x	-1	-2	3	x	x
COC(=O)Nc1nnc(/C=C/c2ccc(OC)cc2)s1	52*	-1	0	23	0.5	37
O=C(CCc1ccccc1)Nc1ccc(NC(=O)c2ccco2)cc1	-5	-1	-4	2	1	-4
CN(C(=O)C1Cc2c(-c3ccc(Cl)cc3)ccnc2O1)c1ccccc1 (centres undefined)	x	-4	x	-19	x	x
COc1cccc(OC)c1C(=O)Nc1ccc(S(=O)(=O)N2CCCCC2)cc1	x	0	-1	-1	x	x
CS(=O)(=O)Cc1ccc(C(=O)NC2CCCc3ccccc32)cc1 (centres undefined)	x	0	-3	4	x	x
Cc1n[nH]c(C)c1S(=O)(=O)N1CCCC(C(=O)O)C1 (centres undefined)	x	0	1	-1	x	x
O=C(NCc1ccc(F)cc1F)[C@@H]1CCCN1C(=O)[C@@H]1CCCN1C(=O)c1ccccc1	x	1	x	-6	x	x
C/C(=N\NC(=O)c1ccc2c(c1)OCO2)c1cccnc1	x	0	-2	31	x	x
O=C(N/N=C/c1cccnc1)c1ccc([N+](=O)[O-])cc1	67*	-1	-3	12	0.3	26
CCN1/C(=C/C(C)=C/c2sc3ccccc3[n+]2CC)Sc2ccccc21	42	-2	-5	50*	0.6	47
SMILES	FLuc inh counter	iPSC survival up	beta cell repl	TRAIL sens C8	FLuc stim CS	PPC-1+TRAIL kill
COc1ccc(N(C(=O)CCl)C(C(=O)NCCc2ccccc2)c2cccs2)cc1 (centres undefined)	-9	-3	x	98*	1.1	47
O=C(Nc1ccc(N2CCOCC2)c(Cl)c1)c1ccco1	59*	-4	-3	40	0.4	14
Fc1ccc(-c2nc3ccncc3[nH]2)cc1	24	-1	-2	8	0.8	-5
Cc1ccccc1C(=O)Nc1nnc(SCC(=O)NCc2ccco2)s1	x	0	-6	59*	x	x
O=C1C=C(N2CCCCCC2)C2(CCCCC2)O1	-6	2	5	0	1.1	14
Cc1ccc(-c2ccc(SCC(=O)Nc3ccc4c(c3)OCCO4)nn2)cc1	57*	-3	0	40	0.4	39
O=C1NC2(CCCCC2)C(=O)N1c1ccccc1	-4	-2	0	6	1	14
N/C(CS(=O)(=O)c1ccccn1)=N\OC(=O)c1ccc(Cl)cc1	x	0	-2	19	x	0
Cc1cc(-c2cn3ccccc3n2)c(C)n1-c1ccccc1	94*	-3	-6	64*	0.1	4
CC1=NN(c2ccc(C)c(C)c2)C(=O)/C1=C\C=C\c1ccc([N+](=O)[O-])o1	-10	0	-7	79*	1.1	16
COc1ccc(N2C(=NC(=O)C3CCCCC3)SC3CS(=O)(=O)CC32)cc1OC (centres undefined)	x	0	2	-16	x	x
O=C(N/N=C/c1cccs1)c1ccc2c(c1)OCO2	88*	-2	-5	76*	0.1	59*
CCn1cc(C(=O)NCCC(=O)OC)c(=O)c2cc3c(cc21)OCO3	x	0	1	6	x	x
Cc1c(/C=C/C(=O)c2cccs2)cnn1C	43	-4	-1	9	0.6	10
N#C/C(=N\Nc1ccccc1[N+](=O)[O-])C(=N)N1CCCCC1	82*	-2	-4	44	0.2	37
CCC[C@H]1NC(=O)[C@H](C)N(C)C(=O)C(C)(C)C(=O)C(C)NC(=O)[C@H](Cc2ccc(OC)cc2)N(C)C(=O)[C@H](C(C)C)N(C)C(=O)CNC(=O)[C@H](CC(C)C)N(C)C(=O)CNC(=O)[C@H]([C@@H](C)CC)OC(=O)[C@H]1C (some centres undefined)	x	x	-5	x	x	x
CCOC(=O)c1sc(NC(=O)Nc2cccc(Cl)c2)cc1C	46	-3	-5	55*	0.5	18
O=c1[nH]c(CSc2ccccn2)nc2c1oc1ccccc12	61*	-1	-5	30	0.4	31
c1cc(-c2noc(CC3CCCCC3)n2)ccn1	-8	-2	0	24	1.1	-2
O=C(O)C(c1ccccc1)C1(O)CCC1 (centres undefined)	x	-3	x	2	x	x
COc1ccccc1NC(=O)CSc1ccc(-c2ccc(-n3ccnc3)cc2)nn1	x	0	-1	51*	x	x
O=C(Nc1ccccc1C(=O)N/N=C/c1ccco1)c1ccccc1	76*	4	1	19	0.2	24
C#CC(=O)N(c1cccc(OC)c1)C(C(=O)NC1CCCC1)c1cccs1 (centres undefined)	-1	-1	-5	96*	1	94*
CC(=O)Nc1ccc2c(c1)nc1n2CCSC1	-6	2	2	-34	1.1	11
